Bioassay records as filed in PubChem.
Shown is part of a subset that was picked to be rich in hits.
UPR XBP1 act: activators of adaptive XBP1 UPR arm, primary screen, cell-based, CHO-XBP1 luciferase reporter, luminescence, uHTS. IRE1-XBP1 UPR activation; percent of tunicamycin response, DMSO as zero. activation, % at 20 µM. AID 463104, 2010. 0.33% of 330,000 active;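 active means versus positive control, 20 µM dose yields 30% or more activation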
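Material: CHO-XBP1 cells stably carrying IRE1-XBP1-driven luciferase reporter | Medium: F12 with 10% serum | Compound dosing: 20 µM single concentration, DMSO 1% | Incubation: Overnight seeding at 37 °C, 6 h compound treatment at 37 °C | Detection: Steady-Glo luminescence read | Read-out basis: % activation of reporter signal versus tunicamycin and DMSO controls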
PvdQ acylase: P. aeruginosa PvdQ acylase inhibitors, primary screen, biochemical, fluorescence, plate reader and imaging, single point; PvdQ acylase [Pseudomonas aeruginosa LESB58]; 0.063% of 340,000 active; inhibition, % at 10 µM; purified PvdQ acylase; in the data active means inhibition above about 30%, passing the limit was not always enough
CHOP inhibitor: inhibitors of CHOP promoter induction, primary screen, cell-based, unfolded protein response, luciferase reporter; CHO-K1 CHOP-promoter luciferase, tunicamycin-induced, 15-18 h; inhibition, % at 10 µM; 3.8% of 220,000 active; AID 2732, 2010;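 active means compounds that reduced the stress-induced luciferase reporter signal by more than about 70% of percent inhibition, limit read from the data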
UPR CHOP act: activators of apoptotic CHOP UPR arm, primary screen, cell-based, CHO-CHOP luciferase reporter, luminescence, uHTS; UPR activation; percent of tunicamycin response over DMSO baseline; activation, % at 10 µM; 0.34% of 330,000 active;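 active means at 10 µM dose, activation of 40% or more, normalized to positive control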
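assay system = CHO CHOP reporter cells | amount = 500 CHO-CHOP cells per well | buffer or medium = F12 with 10% FBS | incubation = 16-18 h cell attachment, then 6 h compound exposure, 37 °C | detection = luminescence read with Steady-Glo | read-out = percent activation relative to tunicamycin control | controls = tunicamycin high control, DMSO low control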
Of the large screens only hits and unclear results are named; the others gave an inactive call; ! = a repeat was not active.

CC(CN1CCOCC1)OC(=O)c1ccc(Br)cc1 (centres undefined)	CHOP inhibitor 92
c1ccc(-c2cc3ccccc3[nH]2)cc1	none (no result: CHOP inhibitor)
COc1cc([N+](=O)[O-])ccc1NC(=O)Nc1nc2c(s1)CCCC2	CHOP inhibitor 73
O=C(NCCS(=O)(=O)N1CCC2(CC1)OCCO2)c1ccccc1	none (no result: CHOP inhibitor)
COCCn1c(C)cc(C2=NNC(=NC3CC3)SC2)c1C	CHOP inhibitor 103
COc1cc(S(=O)(=O)Nc2ccc(C)cc2)ccc1N=Cc1c(C)c(C#N)c(=O)n(C)c1O	CHOP inhibitor 74.2
Nc1ccc2nc(-c3ccc(N)c(Cl)c3)[nH]c2c1	none
Cc1ccc2nc(-c3ccc(NC(=O)CNC4CC4)cc3)sc2c1	none (no result: UPR XBP1 act, UPR CHOP act)
COCCNC(=S)Nc1ccc(S(=O)(=O)Nc2ncccn2)cc1	none
Cc1nc(NC(=O)CSc2nnc(N)s2)c(Cl)cc1Cl	none
Cc1ccc(OCc2cc(C(=O)N(C)CCc3ccccn3)no2)cn1	none (no result: CHOP inhibitor)
OC(COc1cccc2ccccc12)CN1CCN(c2ccccc2Cl)CC1 (centres undefined)	CHOP inhibitor 76 (no result: UPR XBP1 act, UPR CHOP act)
COc1ccc(-c2nc(-c3ccc(Br)o3)no2)cc1	CHOP inhibitor 75.8
CCC1CSC(Nc2ccc(C(=O)/C=C/c3ccc(Br)cc3)cc2)=N1 (centres undefined)	CHOP inhibitor 89
COC(=O)c1ccc2nc(Nc3nc4c(F)cc(F)cc4s3)sc2c1	CHOP inhibitor 92.5
O=C1c2ccccc2C(=O)c2c1cccc2N1CCCC1	none (no result: UPR XBP1 act, UPR CHOP act)
CSc1ccc(CN(C)CC(=O)Nc2ccccc2Br)cc1	none
O=C(COC(=O)c1ccccc1C(=O)c1ccc(Cl)c([N+](=O)[O-])c1)NC1CC1	CHOP inhibitor 106.0
CC1CCCCC12NC(=O)N(CC(=O)NCc1ccco1)C2=O (centres undefined)	none (no result: CHOP inhibitor)
CCN(CC(=O)Nc1ccc2c(c1)CCC2)Cc1nc2ccccc2c(=O)[nH]1	CHOP inhibitor 71
COc1ccc(CN(C(=O)CN2C(=O)c3ccccc3S2(=O)=O)C(C(=O)NCC2CCCO2)c2ccco2)cc1 (centres undefined)	none (no result: CHOP inhibitor)
CC(C)(C)c1ccc(O)c(/C=N\O)c1	CHOP inhibitor 77.5
Cc1ccc(S(=O)(=O)CCc2nc3ccccc3[nH]2)cc1C	none
COCCN1C(=O)c2cc(C(=O)Nc3ccc(C)c(F)c3)ccc2C1Nc1ccc(C)c(F)c1 (centres undefined)	none
CC(C)(C)c1cc(C(C)(C)C)cc(S(=O)(=O)CCc2ccccn2)c1	CHOP inhibitor 70
Cc1ccc2nc(NC(=O)CCNS(=O)(=O)c3ccc(Br)s3)sc2c1	CHOP inhibitor 71
Cc1ccc(S(=O)(=O)N2CCN(C(=O)COC(=O)Cc3ccc(Cl)cc3)CC2)c(C)c1	none (no result: CHOP inhibitor)
c1cnc(SCCOc2ccc3c(c2)CCC3)nc1	none
O=C(Nc1ccccc1Oc1ccccc1)c1ccc(Br)o1	CHOP inhibitor 86.2
CCCc1c(O)nc(SCC(=O)O)[nH]c1=O	CHOP inhibitor 76
CN(C)c1ccc(C(=O)Nc2nc3c(s2)CCCC3)cc1	CHOP inhibitor 92.0
COn1c(SC2CCCCC2)nc2ccccc2c1=O	CHOP inhibitor 83.2
COc1cc(/C=C2/CCC/C(=C\c3cc(O)c(OC)c(Cl)c3)C2=O)cc(Cl)c1O	CHOP inhibitor 79.7
NC(=O)OCC(COC(N)=O)c1ccccc1	CHOP inhibitor 97!
COc1ccccc1CN(Cc1nc2ccccc2c(=O)[nH]1)S(=O)(=O)c1ccc2ccccc2c1	none
COc1ccccc1/C=N/NC(=O)c1cccc(OC(F)(F)C(F)F)c1	none
CC(=O)Nc1ccc(NC(=O)C/C(C)=N/NC(=O)c2cccc3ccccc23)cc1	none (no result: CHOP inhibitor)
Cc1ccc(Cl)cc1NC(=O)COC(=O)C12CC3CC(CC(C3)C1)C2	CHOP inhibitor 78.9!
CCn1c(=O)c2sccc2n(Cc2cccc(C)c2)c1=O	none (no result: CHOP inhibitor)
CCOc1cc(/C=C2\C(=O)N(c3nc(-c4ccc(Br)cc4)cs3)N=C2c2ccccc2)ccc1O	UPR XBP1 act 99, UPR CHOP act 642
CCCCCOC(=O)c1ccc(NC(=O)c2ccco2)cc1	CHOP inhibitor 82.3
Cc1ccc2nc(NC(=O)CCNS(=O)(=O)c3cccs3)sc2c1	CHOP inhibitor 73
CCCCCCCCCCC(=O)Nc1cccnc1	none (no result: PvdQ acylase)
COc1ccc(-c2noc(-c3ccc(Br)o3)n2)cc1	none
O=[N+]([O-])c1ccc(Oc2ccc(S(=O)(=O)Nc3ccccc3)cc2)cc1	CHOP inhibitor 71.0
O=C1CN(C(=O)c2ccc(Br)o2)C(c2ccccc2)c2cc(Cl)ccc2N1 (centres undefined)	CHOP inhibitor 84.5
COc1ccccc1-n1nnnc1SCC(=O)Nc1cc(C)on1	CHOP inhibitor 70.2
COc1cc([N+](=O)[O-])ccc1NC(=O)CN1CCN(C(=O)c2ccco2)CC1	none
CCOC(=O)c1nnn(-c2nonc2N)c1CSc1ccccc1	none
COc1ccc(NC(=O)c2oc3ccccc3c2NC(=O)C2CC2)cc1	none
COC(=O)C1=C(Cn2cnc3ccccc32)NC(=O)NC1c1cc(C)ccc1C (centres undefined)	none
COc1ccc(-c2ccnc(-c3ccc(OCCCF)cc3)n2)cc1	CHOP inhibitor 71.4
Cc1onc(-c2ccccc2)c1CNC(=O)C1COc2ccccc2O1 (centres undefined)	none
CC1CCN(S(=O)(=O)c2ccc(Br)s2)CC1	CHOP inhibitor 75
O=C(CNS(=O)(=O)c1ccc(F)cc1)Nc1ccc(C(F)(F)F)cc1	none
CCn1c(SCC(=O)Nc2nc(-c3ccc(C)cc3)cs2)nnc1-c1ccccc1O	CHOP inhibitor 86
CC(C)CC(NC(=O)C(NC(=O)C(Cc1ccc(OCc2ccccc2)cc1)NC(=O)OC(C)(C)C)C(C)C)C(N)=O (centres undefined)	CHOP inhibitor 95
Cc1cccc(NC(=O)CSc2nnc(-c3cc(C)n(-c4ccccc4)c3C)o2)c1C	CHOP inhibitor 91
CCc1nc(SCCO)c2oc3ccccc3c2n1	none
CCOc1ccc(-c2cc(CCCC(=O)NCc3ccco3)no2)cc1	CHOP inhibitor 84
Cn1nccc1C(=O)NC(=S)Nc1sc2c(c1C#N)CCCCC2	CHOP inhibitor 91.2
COc1cc(/C=N/NC(=O)c2cccnc2)ccc1OS(=O)(=O)c1cc(C)ccc1C	none (no result: UPR XBP1 act, UPR CHOP act)
CC(C)NC(=O)C1(O)c2ccccc2NC(=O)N1c1ccc(Cl)c(Cl)c1 (centres undefined)	CHOP inhibitor 81
CNc1nc(N/N=C/c2cc([N+](=O)[O-])ccc2F)nc(Nc2ccccc2)n1	none (no result: UPR XBP1 act, CHOP inhibitor, UPR CHOP act)
